Screening data deposited in PubChem by Broad Institute.
SIRT5 block = blocks human SIRT5 desuccinylation of peptide | inhibition, % at 15 µM | AID 652115 | 330,000 tested, 1.1% active | Q9NXA8 | Purified SirT5, succinyl-peptide AMC, trypsin-coupled fluorescence; in the data active = inhibition above about 15%; inconclusive = no clear call, values can overlap the other calls
E-sel inducer = induces E-selectin expression in human endothelial cells; P16581; HUVEC E-selectin immunofluorescence imaging; normalized: neutral wells 0, TNF-alpha wells 100; activation, % at 7.58 µM; 260,000 tested, 0.37% active; AID 686992;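 active = mean E-selectin-positive cell signal at least 10% of the positive control, reached in at least 60% of replicates, without over 20% cell loss; inconclusive = no rule given, readout overlaps actives, possibly toxicity-flagged; inactive = the rest, including those meeting only one limit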
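material = human umbilical vein endothelial cells (HUVEC), E-selectin induction | quantity = 3,000 cells/well | medium = EGM-2 growth medium on 0.1% gelatin-coated wells | technique = immunofluorescence imaging | read-out basis = % PE-positive cells | control set = TNF-alpha positive control, DMSO neutral control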
DENV2 CPE = protects cells from dengue virus 2 cytopathic effect; 350,000 tested, 1.7% active; AID 651640; CPE inhibition, % at 9.99 µM; DENV2-infected cells, cytopathic effect rescue, plate reader; in the data active = CPE inhibition above about 20%, passing the limit was not always enough; inconclusive = no clear call, values can overlap the other calls; tested in BHK-21 cells;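 also: 0% = median of neutral control wells and 100% = median of positive control wells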
ERAP1 inh = ERAP1 (human) enzyme inhibition; inhibition, % at 10.7 µM; recombinant ERAP1, Leu-AMC fluorescence, 60 min; Q9NZ08; AID 652197; 340,000 tested, 0.15% active;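 active = mean replicate inhibition of at least 30%, or all replicates individually reaching that 30% level; inactive = mean below 30% and not every replicate reaching it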;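 also: 0% = neutral control wells and 100% = L-leucinethiol positive control wells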
PglD inh = PglD (C. jejuni) enzyme inhibition. purified PglD enzyme, DTNB colorimetric CoA detection. inhibition, % at 12.5 µM. 360,000 tested, 0.098% active; in the data active = inhibition above about 16%, passing the limit was not always enough; inconclusive = no clear call, values can overlap the other calls
* = called active by the depositor; ? = inconclusive; . = not tested or not shown; ! = not confirmed by another sample. Compounds with a hit are over-represented: about 2.5% of the library has one in this group of screens.

SMILES	SIRT5 block	E-sel inducer	DENV2 CPE	ERAP1 inh	PglD inh
CN(C)c1cc[n+](CC(O)C[n+]2ccc(N(C)C)cc2)cc1	.	.	25.1*	4.2	5.0
COc1ccccc1N1C(=O)NC(=O)/C(=C/c2ccc([N+](=O)[O-])s2)C1=O	18.0*	4.3	2.6	8.0	.
CCOc1cccc(N2C(=O)/C(=C/c3ccco3)C(=O)NC2=S)c1	36.4*	.	-2.2	8.2	4.5
O=C(CN1CC(c2ccccc2)CC1=O)Nc1ccccc1 (configuration not stated)	.	.	114.8*	-0.7	-2.6
C[n+]1ccc(-c2ccccc2)c2ccccc21	.	-0.3	0.3	1.2	0.8
C[C@]12C[C@@H](O)[C@H](O)CC1=CCC1C2CC[C@@]2(C)C1CC[C@@H]2O (some centres not stated)	4.5	0.1	16.6	-1.0	2.4
CN1C2CCC1CC(OC(=O)c1cccc(O)c1)C2 (configuration not stated)	-2.0	.	28.7*	2.0	-0.1
CC(C)NS(=O)(=O)c1ccc(OCC(=O)N2CCN(Cc3ccccc3)CC2)cc1	.	.	.	.	-1.8
N#Cc1cccc(-c2ccc([C@@H]3[C@@H](CO)N4CCCCN(C(=O)Cc5ccncc5)C[C@H]34)cc2)c1	-0.2	-0.4	-9.3	1.8	3.7
COc1ccc(/C=C2/C(=O)N(Cc3ccco3)C(=O)N(C(C)C)C2=O)cc1	24.8*	.	4.1	10.8	.
O=C(c1ccc(CNS(=O)(=O)c2ccc(Br)cc2)cc1)N1CCC2(CC1)OCCO2	-1.1	.	37.1*	2.5	-3.7
Cc1ccc(N2C(=O)/C(=C/c3ccc(CN(CCC#N)S(C)(=O)=O)o3)C(=O)NC2=S)cc1	.	.	.	.	-5.2
CN1CCN(C(=O)COc2ccc(N(C)S(=O)(=O)c3ccc(F)cc3)cc2)CC1	23.4*	.	-1.8	3.6	.
COc1ccc(C(=O)OC2C[C@H]3CC[C@@H](C2)N3O)cc1OC (some centres not stated)	-1.5	1.4	0.6	3.4	-2.8
C[C@H]1OC[C@@H](C[N+](C)(C)C)O1	-3.8	-0.2	-1.8	103.6*	-2.3
N#Cc1ccc(-c2ccc([C@H]3[C@H](CO)N4CCCCN(C(=O)Cc5ccccc5)C[C@@H]34)cc2)cc1	0.6	-0.4	11.3	-0.7	0.0
CN1CCN(C(=O)Cc2nc3ccccc3[nH]2)CC1	0.5	.	9.7	5.5	.
COc1ccc(N2C(=O)NC(=O)/C(=C\c3ccc([N+](=O)[O-])s3)C2=O)cc1	20.2*	.	-2.7	5.6	.
COC(=O)C1=C(c2ccc(F)cc2OCc2ccccc2)C[C@@H]2CC[C@H]1N2C(=O)N1CCCC1	-0.5	-0.2	5.1	-4.9	3.0
CN1CCN(C(=O)COc2ccc(S(=O)(=O)N(C)Cc3ccccc3)cc2)CC1	0.0	.	0.5	0.8	2.1
CC(C)N1C(=O)/C(=C/C=C/c2ccco2)C(=O)N(Cc2ccco2)C1=O	.	.	.	.	-4.3
C=Cc1ccc(Cn2c(C(=O)O)c(C=O)c3ccccc32)cc1	17.4*	6.8	1.8	3.7	.
CS(=O)(=O)c1ccc(C2=C(CNC(=O)c3cccs3)[C@H]3CC[C@@H](C2)N3CCOc2ccccc2)cc1	30.2*	-1.2	-2.3	10.1	-8.3
CN1CC(C(=O)c2cccs2)C(c2ccc(Cl)cc2)C1 (configuration not stated)	-0.5	.	-1.5	0.4	2.8
COc1ccc(Br)cc1CN1CCN(C(=O)Cc2ccccc2)CC1	.	.	.	.	1.0
SMILES	SIRT5 block	E-sel inducer	DENV2 CPE	ERAP1 inh	PglD inh
CN1CC(C(=O)c2ccc(Cl)cc2)C(c2ccccc2)C1 (configuration not stated)	27.1*	.	14.3	-5.8	.
COC(=O)C1=C(c2ccc(OC(F)(F)F)cc2)C[C@@H]2CC[C@H]1N2C(=O)NCCOc1ccc(OC)cc1	.	0.5	26.0*	.	-0.9
CCc1nn(CC(=O)N2CCC3(CC2)OCCO3)c(=O)c2cccn12	0.0	.	-1.7	0.8	0.3
CN(C)[C@@H]1C(=O)C(C(N)=O)=C(O)[C@@]2(O)C(=O)C3=C(O)c4c(O)cccc4[C@@](C)(O)[C@H]3[C@H](O)[C@@H]12	40.9*	-2.4	-1.8	2.0	-1.1
N#Cc1c(N2CCNCC2)nc(-c2ccco2)c2c1CCCC2	0.0	.	16.1	44.8*	-3.7
CCOC(=O)C1=C(NC(=S)NC(=O)c2ccccc2)c2ccccc2CC12CCCC2	35.2*	.	-12.1	15.0	.
O=C(O)c1ccc(NC(=O)N2C[C@H]3C[C@@H](C2)c2cccc(=O)n2C3)cc1	-1.2	.	?	0.6	-4.7
CNC(=O)OCCc1n(C)cc[n+]1C	-1.6	0.7	-4.0	102.1*	-6.7
NS(=O)(=O)c1nc[nH]c1[N+](=O)[O-]	2.1	.	29.4*	4.5	-1.8
CC=Cc1ccc2n(c1=O)C[C@@H]1[C@@H](CO)[C@H](C(=O)N(C)C)N[C@H]21 (mixture of isomers)	-5.0	0.0	?	1.6	-0.7
